Compound activity deposited in PubChem BioAssay by several laboratories.
Wee1 stabilizer – human Wee1 degradation inhibition, primary screen; reporter increase, % at 5 µM; HeLa Luc-Wee1K328M stability, luciferase luminescence; 100% = proteasome inhibitor MG132 effect; P30291; actives 1.2% (n = 220,000);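 active = activation above the mean of all tested compounds plus 3 SD, set per screening run, cut at about 8.8% in these data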;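 also: cells exposed to compound for 20 h before luminescence read; 0% = DMSO alone and 100% = MG132 at 30 µM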
Arbovirus inh – arbovirus infection inhibition; arbovirus infection cell-based antiviral screen; inhibition, % at 10 µM; actives 0.37% (n = 200,000); AID 1251; in the data active = inhibition above about 30%
PKD1 kinase inh – blocks activity of human protein kinase D1 | PKD1 kinase fluorescence polarization assay | inhibition, % (concentration not given with the values) | actives 0.056% (n = 200,000)
L major viab – reduces viability of Leishmania major promastigotes; resazurin fluorescence viability; actives 9% (n = 200,000); inhibition, % at 10 µM;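 also: promastigotes grown with compound for 44 hours at 28 °C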
Rad51 HR inh – Rad51 (human) homologous recombination inhibition | AID 1385 | Q06609 | hRad51 DNA strand exchange, fluorescence dequenching | inhibition, % at 10 µM | actives 0.085% (n = 200,000);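 active = inhibition above 40% at the single screening dose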;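 also: 0% = DMSO control wells and 100% = blanks with heterologous ssDNA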
Target sequence (Q06609 whole entry, looked up): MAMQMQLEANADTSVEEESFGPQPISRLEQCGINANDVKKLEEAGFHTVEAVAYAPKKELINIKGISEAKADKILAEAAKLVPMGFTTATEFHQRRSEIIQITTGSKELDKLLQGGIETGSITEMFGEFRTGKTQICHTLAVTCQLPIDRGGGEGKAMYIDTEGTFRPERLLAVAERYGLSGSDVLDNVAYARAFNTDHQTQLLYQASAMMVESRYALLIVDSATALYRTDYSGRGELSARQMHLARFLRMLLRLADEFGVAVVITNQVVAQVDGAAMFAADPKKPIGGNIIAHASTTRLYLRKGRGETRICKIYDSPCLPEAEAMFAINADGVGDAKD
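Assay system: Human Rad51 nucleoprotein filaments preassembled on unlabelled ssDNA | Reagent: Donor/quencher-labelled 47-bp dsDNA substrate | Doses: One concentration, 10 µM final | Times: 37 °C 15-min filament assembly, 30-min compound preincubation, 15-min exchange | Technique: Fluorescein emission 520 nm, excitation 485 nm | Benchmarks: Plate control and blank wells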
CHOP inhibitor – inhibitors of CHOP induction in ER stress response | CHO-K1 CHOP-promoter luciferase, tunicamycin-induced, 15-18 h | inhibition, % at 10 µM | actives 3.8% (n = 220,000) | AID 2732;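 active = compounds that reduced the stress-induced luciferase reporter signal by more than about 70% of percent inhibition, limit read from the data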;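 also: 0% = tunicamycin plus vehicle and 100% = wells without tunicamycin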
* marks the source's active call; other numbers are inactive results. Sampled rows, rich in hits. Any-hit rate of the full collection: about 12%. Rule as the data show it, unless noted: active = inhibition above about 50%; inactive = the rest.

For Cc1cc(CN(C)Cc2c(C(=O)N3CCCCCCC3)nc3ccc(Cl)cn23)n[nH]1 the results were Wee1 stabilizer 9.3*, Arbovirus inh -1, PKD1 kinase inh -7, L major viab -1, Rad51 HR inh 10 and CHOP inhibitor 1.
COc1cccc(/C=N/NC(=O)c2cc3c(OC)cccc3[nH]2)c1OC was read as Wee1 stabilizer 0, Arbovirus inh 0, PKD1 kinase inh 9, L major viab 1, Rad51 HR inh 0 and CHOP inhibitor 15.
`CCc1cc(C(=O)N2CCCC(CCC(=O)NCc3cccc(OC)c3)C2)no1` (stereo unspecified) gave Wee1 stabilizer 3, Arbovirus inh -2, PKD1 kinase inh 1, L major viab -4, Rad51 HR inh -2 and CHOP inhibitor 7.
`CCCCCCC(=O)NNC(=O)c1c(O)c2ccccc2n(CC)c1=O` gave Wee1 stabilizer 0, Arbovirus inh -9, PKD1 kinase inh 6, L major viab -5, Rad51 HR inh -6 and CHOP inhibitor 93*.
For Cc1ccc(S(=O)(=O)N2CCN(CCC#N)CC2)cc1 the results were Wee1 stabilizer -4, Arbovirus inh 8, PKD1 kinase inh -1, L major viab -1, Rad51 HR inh -9 and CHOP inhibitor -13.
`Cc1ccc(N/C(=C\C(=O)c2ccccc2)C(=O)O)cc1` gave Wee1 stabilizer -1, Arbovirus inh -9, PKD1 kinase inh -1, L major viab 1, Rad51 HR inh -7 and CHOP inhibitor -12.
For CC(C)NC(=S)N/N=C/c1c[nH]c2ccccc12 the results were Wee1 stabilizer 15*, Arbovirus inh 16, PKD1 kinase inh -11, L major viab 66*, Rad51 HR inh 0 and CHOP inhibitor 9.
COc1cccc(NC(=S)N/N=C2/CCCCc3ccccc32)c1 was read as Wee1 stabilizer -1, Arbovirus inh -3, PKD1 kinase inh -3, L major viab 40, Rad51 HR inh -2 and CHOP inhibitor -31.
For COCCn1c(C(C)C)nc2ccccc21 the results were Wee1 stabilizer 4, Rad51 HR inh 11 and CHOP inhibitor -9.
`COc1ccc2cnn(CCOc3cc(C)ccc3C(C)C)c(=O)c2c1OC` gave Wee1 stabilizer 3, Arbovirus inh 5, PKD1 kinase inh -16, L major viab 95* and CHOP inhibitor 46.
COc1ccc(C(=O)C2CCCN(Cc3cccc4c3OCO4)C2)cc1OC (stereo unspecified) was read as Wee1 stabilizer 3, Arbovirus inh 7, PKD1 kinase inh 8, L major viab 78*, Rad51 HR inh 9 and CHOP inhibitor -2.
`Cc1cc(OCC(=O)Nc2cc(-c3nn4c(C)nnc4s3)ccc2C)ccc1Cl` gave Wee1 stabilizer 0, Arbovirus inh -6, PKD1 kinase inh -6, L major viab -1, Rad51 HR inh 3 and CHOP inhibitor 95*.
Screening Cc1ccc2c(c1)cc(CN(Cc1ccc3c(c1)OCO3)C(=O)c1ccccc1)c1nnnn12 returned Wee1 stabilizer -2, Arbovirus inh 2, PKD1 kinase inh -10, L major viab 59*, Rad51 HR inh 7 and CHOP inhibitor -20.
Screening CCCN(c1ccc(C(C)C)cc1)S(=O)(=O)c1c(C)noc1C returned Wee1 stabilizer 3, Arbovirus inh 4, PKD1 kinase inh 2, L major viab 9, Rad51 HR inh -1 and CHOP inhibitor 76*.
`NC(=S)N/N=C/c1ccc(C(F)(F)F)cc1` gave Wee1 stabilizer 2, Arbovirus inh -12, PKD1 kinase inh -6, L major viab 70*, Rad51 HR inh 3 and CHOP inhibitor -7.
`CCOC(=O)c1cnn(-c2ncnc3sc4c(c23)CCC4)c1N` gave Wee1 stabilizer -3, Arbovirus inh 5, PKD1 kinase inh 4, L major viab 3, Rad51 HR inh -1 and CHOP inhibitor 38.
Screening CCOC(=O)c1sc(NC(=O)c2ccccc2)cc1C returned Wee1 stabilizer 4, Arbovirus inh -11, PKD1 kinase inh -7, L major viab 4, Rad51 HR inh 4 and CHOP inhibitor 18.
`COc1cccc(/C=C/C(=O)c2c(O)cc(C)oc2=O)c1O` gave Wee1 stabilizer -1, Arbovirus inh 10, PKD1 kinase inh 0, L major viab 97*, Rad51 HR inh 3 and CHOP inhibitor 47.
Screening CC(C)N1CCN(Cc2cn[nH]c2C2CCCCC2)CC1CCO (stereo unspecified) returned Wee1 stabilizer 1, Arbovirus inh -3, PKD1 kinase inh 4, L major viab -6 and CHOP inhibitor 1.
